Laboratory results taken from ChEMBL document CHEMBL1122284, “Aromatic retinoic acid analogues. 2. Synthesis and pharmacological activity” (1983).

Tests used:
Cricetinae gen. sp. [1] = experiment: Total cultures(12) versus active (3) at 10e-9 M conc. in hamster tracheal organ culture assay (TOC); format: functional, Trachea
In short: (§1)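 Tracheas from Syrian golden hamsters kept on a vitamin A deficient diet from birth to 30–32 days old. Cultured serum-free (CMRL 1066 with insulin, hydrocortisone, glutamine, antibiotics), one explant per dish, 50% O2/45% N2/5% CO2, 36 °C, rocked. 3 days without retinoid, then 7 days with retinoid, medium renewed three times. Histology on day 10. Active means keratin/keratohyaline granules absent. Usually duplicate, 6–7 tracheas per concentration.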

Cricetinae gen. sp. [2] = experiment: Total cultures(14) versus active (4) at 10e-8 M conc. in hamster tracheal organ culture assay (TOC); format: functional, Trachea; in short: as §1
Cricetinae gen. sp. [3] = experiment: Total cultures(6) versus active (1) at 10e-10 M conc. in hamster tracheal organ culture assay (TOC); format: functional, Trachea; in short: as §1
Cricetinae gen. sp. [4] = experiment: ED50 of retinoid required to effect reversal of keratinization; format: functional; in short: as §1
Cricetinae gen. sp. [5] = experiment: Relative potency with respect to retinoic acid in hamster tracheal organ culture assay (TOC); format: functional, Cricetulus griseus, Trachea
[6] = target: T1, Ornithine decarboxylase (Mus musculus) (UniProt P00860); experiment: Percent inhibition of the induction of ornithine decarboxylase at 1.7 nmol in mouse dorsal epidermis (ODC assay); format: functional
T1 sequence (whole entry): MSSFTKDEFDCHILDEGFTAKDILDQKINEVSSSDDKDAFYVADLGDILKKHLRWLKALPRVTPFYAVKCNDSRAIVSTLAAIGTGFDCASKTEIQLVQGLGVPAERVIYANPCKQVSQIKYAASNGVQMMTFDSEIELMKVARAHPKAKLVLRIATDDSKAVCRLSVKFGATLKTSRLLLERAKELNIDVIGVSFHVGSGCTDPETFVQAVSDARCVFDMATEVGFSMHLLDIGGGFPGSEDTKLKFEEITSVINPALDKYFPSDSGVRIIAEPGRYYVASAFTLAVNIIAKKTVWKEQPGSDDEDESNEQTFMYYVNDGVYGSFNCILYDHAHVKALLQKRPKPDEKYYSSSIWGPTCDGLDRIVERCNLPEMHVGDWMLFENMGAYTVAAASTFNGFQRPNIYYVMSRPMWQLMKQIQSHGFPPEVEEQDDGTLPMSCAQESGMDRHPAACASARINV

[7] = target: T1, Ornithine decarboxylase (Mus musculus); experiment: Percent inhibition of the induction of ornithine decarboxylase at 17 nmol dose in mouse dorsal epidermis (ODC assay); format: functional
Cricetinae gen. sp. [8] = experiment: Total cultures(10) versus active (12)at 10e-9 M conc. in hamster tracheal organ culture assay (TOC); format: functional, Trachea; in short: as §1
Cricetinae gen. sp. [9] = experiment: Total cultures(11) versus active(12)at 10e-8 M conc. in hamster tracheal organ culture assay (TOC); format: functional, Trachea; in short: as §1
Cricetinae gen. sp. [10] = experiment: Total cultures(6) versus active(13) at 10e-10 M conc. in hamster tracheal organ culture assay (TOC); format: functional, Trachea; in short: as §1
Cricetinae gen. sp. [11] = experiment: Total cultures(0) versus active(7) at 10e-11 M conc. in hamster tracheal organ culture assay (TOC); format: functional, Trachea; in short: as §1
Cricetinae gen. sp. [12] = experiment: Total cultures(13) versus active(13) at 10e-9 M conc. in hamster tracheal organ culture assay (TOC); format: functional, Trachea; in short: as §1
Cricetinae gen. sp. [13] = experiment: Total cultures(4) versus active(13) at 10e-10 M conc. in hamster tracheal organ culture assay (TOC); format: functional, Trachea; in short: as §1
Cricetinae gen. sp. [14] = experiment: Total cultures(6) versus active(6) at 10e-8 M conc. in hamster tracheal organ culture assay (TOC); format: functional, Trachea; in short: as §1
Cricetinae gen. sp. [15] = experiment: Total cultures(13) versus active (13) at 10e-8 M conc. in hamster tracheal organ culture assay (TOC); format: functional, Trachea; in short: as §1
Cricetinae gen. sp. [16] = experiment: Total cultures(14) versus active (10) at 10e-9 M conc. in hamster tracheal organ culture assay (TOC); format: functional, Trachea; in short: as §1
Cricetinae gen. sp. [17] = experiment: Total cultures(14) versus active (6) at 10e-10 M conc. in hamster tracheal organ culture assay (TOC); format: functional, Trachea; in short: as §1
Cricetinae gen. sp. [18] = experiment: Total cultures(15) versus active (14) at 10e-9 M conc. in hamster tracheal organ culture assay (TOC); format: functional, Trachea; in short: as §1
Cricetinae gen. sp. [19] = experiment: Total cultures(15) versus active (15) at 10e-8 M conc. in hamster tracheal organ culture assay (TOC); format: functional, Trachea; in short: as §1
Cricetinae gen. sp. [20] = experiment: Total cultures(15) versus active (7) at 10e-10 M conc. in hamster tracheal organ culture assay (TOC); format: functional, Trachea; in short: as §1
[21] = target: T1, Ornithine decarboxylase (Mus musculus); experiment: Percent inhibition of the induction of ornithine decarboxylase at 170 nmol in mouse dorsal epidermis (ODC assay); format: functional
[22] = target: T1, Ornithine decarboxylase (Mus musculus); experiment: Percent inhibition of the induction of ornithine decarboxylase in mouse dorsal epidermis (ODC assay); format: functional
Cricetinae gen. sp. [23] = experiment: Total cultures(12) versus active (10) at 10e-9 M conc. in hamster tracheal organ culture assay (TOC); format: functional, Trachea; in short: as §1
Cricetinae gen. sp. [24] = experiment: Total cultures(6) versus active (2) at 10e-11 M conc. in hamster tracheal organ culture assay (TOC); format: functional, Trachea; in short: as §1
Cricetinae gen. sp. [25] = experiment: Total cultures(7) versus active (7) at 10e-8 M conc. in hamster tracheal organ culture assay (TOC); format: functional, Trachea; in short: as §1
Cricetinae gen. sp. [26] = experiment: Total cultures(13) versus active (8) at 10e-10 M conc. in hamster tracheal organ culture assay (TOC); format: functional, Trachea; in short: as §1

Compound	ED50 (Cricetinae gen. sp. [4])	Relative activity (Cricetinae gen. sp. [5])	inhibition of control [6]	inhibition of control [7]	also measured
CCOC(=O)c1ccc(/C=C(C)/C=C/C2=C(C)CCCC2(C)C)o1	0.02 nM	<<0.1	9%	9%	Active/total cultures (Cricetinae gen. sp. [1]): 25%; Active/total cultures (Cricetinae gen. sp. [2]): 29%; Active/total cultures (Cricetinae gen. sp. [3]): 17%
CCOC(=O)c1ccc(/C(F)=C(C)/C=C/C2=C(C)CCCC2(C)C)cc1	0.02 nM	2	56%	82%	Active/total cultures (Cricetinae gen. sp. [8]): 83%; Active/total cultures (Cricetinae gen. sp. [9]): 92%; Active/total cultures (Cricetinae gen. sp. [10]): 46%
CCOC(=O)c1ccc(/C=C(C)/C=C/C2=C(C)CCCC2(C)C)cc1	0.006 nM	1		80%	Active/total cultures (Cricetinae gen. sp. [11]): 0%; Active/total cultures (Cricetinae gen. sp. [12]): 100%; Active/total cultures (Cricetinae gen. sp. [13]): 31%; Active/total cultures (Cricetinae gen. sp. [14]): 100%
CCOC(=O)c1ccc(/C=C(C)/C=C/C2=C(C)CCCC2(C)C)s1	0.02 nM	3	67%	77%	Active/total cultures (Cricetinae gen. sp. [15]): 100%; Active/total cultures (Cricetinae gen. sp. [16]): 71%; Active/total cultures (Cricetinae gen. sp. [17]): 43%
CC1=C(/C=C/C(C)=C/c2ccc(C(=O)O)s2)C(C)(C)CCC1	0.02 nM	2	42%	67%	Active/total cultures (Cricetinae gen. sp. [18]): 93%; Active/total cultures (Cricetinae gen. sp. [19]): 100%; Active/total cultures (Cricetinae gen. sp. [20]): 47%
CC1=C(/C=C/C(C)=C/c2ccc(C(=O)O)cc2)C(C)(C)CCC1		2	62%	69%	inhibition of control [21]: 87%
CC1=C(/C=C/C(C)=C\c2ccc(C(=O)O)cc2)C(C)(C)CCC1	0.01 nM	<0.1	33%	43%	inhibition of control [22]: 64%
CCOC(=O)c1ccc(/C=C(C)/C=C/C2=C(C)CCCC2(C)C)c(OC)c1	0.006 nM	5	21%	39%	Active/total cultures (Cricetinae gen. sp. [23]): 83%; Active/total cultures (Cricetinae gen. sp. [24]): 33%; Active/total cultures (Cricetinae gen. sp. [25]): 100%; Active/total cultures (Cricetinae gen. sp. [26]): 62%
